Assay results: PMC5092235 (Journal of medicinal chemistry, 2016)
Blank lines part the entries; values can stand above or below the compound they belong to.

Experiments:
[1] = Caco-2 membrane permeability studies; format: in vitro ADME; conditions: for cellular permeability: Caco-2 cells; for efflux ratio: human, Caco-2
[2] = system: MLL-AF9 transformed murine bone marrow cells; assay: MTT cell viability assay in MLL-AF9 transformed murine bone marrow cells; format: cell-based; conditions: for SI, selectivity index: ratio of GI50 values measured in HM-2 cells (control cell line) and MLL-AF9 transformed cells; for GI50: read-out: GI50 MLL-AF9, MTT cell viability assay, 7 days of treatment
[3] = Pharmacokinetic studies in mice; format: in vivo, mouse; conditions: 24 h experiments (31: 8 h experiment); for Clobs: mice; for half-life: female, C57BL/6, mouse, plasma, T1/2, mice
[4] = system: panel of kinases; assay: Kinase profiling; format: biochemical
[5] = system: panel of GPCRs; assay: GPCR profiling
[6] = biological target: T1, menin (Homo sapiens, UniProt O00255); assay: Isothermal titration calorimetry, binding to menin
T1 sequence (O00255 1-610): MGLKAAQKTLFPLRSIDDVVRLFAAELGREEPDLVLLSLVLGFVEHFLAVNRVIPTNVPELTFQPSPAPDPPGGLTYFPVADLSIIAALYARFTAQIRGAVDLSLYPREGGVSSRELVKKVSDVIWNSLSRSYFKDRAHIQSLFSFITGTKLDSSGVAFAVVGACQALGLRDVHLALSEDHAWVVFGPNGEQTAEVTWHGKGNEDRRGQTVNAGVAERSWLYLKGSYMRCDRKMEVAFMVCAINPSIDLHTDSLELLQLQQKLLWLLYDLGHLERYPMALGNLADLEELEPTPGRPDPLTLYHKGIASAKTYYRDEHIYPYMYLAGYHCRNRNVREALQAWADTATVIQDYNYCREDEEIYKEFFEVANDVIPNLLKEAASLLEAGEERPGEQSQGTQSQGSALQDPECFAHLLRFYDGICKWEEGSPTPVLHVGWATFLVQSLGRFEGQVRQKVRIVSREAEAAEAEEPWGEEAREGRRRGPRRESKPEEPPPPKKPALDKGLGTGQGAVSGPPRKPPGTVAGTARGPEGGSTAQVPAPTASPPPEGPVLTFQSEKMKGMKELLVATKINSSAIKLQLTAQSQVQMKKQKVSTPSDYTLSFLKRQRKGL

[7] = system: Hoxa9/Meis1 (HM-2) transformed murine bone marrow cells; assay: MTT cell viability assay in Hoxa9/Meis1; format: cell-based; conditions: up to 6 μM, 7 days
[8] = system: HL-60 cells; assay: MTT cell viability assay in HL-60 control cell line; format: cell-based, human; conditions: up to 6 μM, 7 days
How it was run: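 MTT viability over 7 days at 37 °C. Cells were grown in RPMI-1640 with 10% FBS, penicillin/streptomycin and NEAA, then seeded at 2 × 10^5/mL (HL-60) or 1 × 10^5/mL (MV4;11, MOLM-13). They were treated with test compound or 0.25% DMSO. On day 4 the medium was changed, viable cells were reset to the starting density, and compound was resupplied. Absorbance was read at 570 nm in quadruplicate, with runs repeated 2–3 times; mean and SD are reported.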

[9] = system: Hoxa9, Meis1 and Itgam expression in MLL-AF9 transformed BMCs; assay: qRT-PCR gene expression in MLL-AF9 transformed murine bone marrow cells; format: cell-based; conditions: 6 days of treatment
How it was run: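 MLL-AF9-transformed murine bone marrow cells were treated for 6 days, and expression was then quantified by qRT-PCR. Itgam was normalised to 18S rRNA, and Hoxa9 and Meis1 to β-actin, each relative to DMSO-treated cells. Values are mean ± SD, n = 2.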

[10] = system: MV4;11 tumors; assay: MV4; format: in vivo, mouse; conditions: 45 mg/kg, once daily via ip, 2 weeks
[11] = Phase II metabolism, detection of glucuronidation in blood plasma; format: in vivo, mouse; conditions: blood plasma after iv administration, 15 mg/kg
How it was run: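 Test compound was given iv at 15 mg/kg to mice. Glucuronide was detected in blood plasma by LC–MS/MS in positive-ion MRM mode, following the same handling used for the pharmacokinetic study.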

- cellular permeability [1]: poor cellular permeability
SMILES: N#Cc1cc2cc(CN3CCC(Nc4ncnc5sc(CC(F)(F)F)cc45)CC3)ccc2n1CC(O)CO (racemic) [3-(RS)]

- efflux ratio [1]: > 20
SMILES: CO[C@@H](CO)Cn1c(C#N)cc2cc(CN3CCC(Nc4ncnc5sc(CC(F)(F)F)cc45)CC3)ccc21 [4-(R)]

- Clobs ([3]; iv, 15 mg/kg): 38.1 mL/min/kg
SMILES: N#Cc1cc2cc(CN3CCC(Nc4ncnc5sc(CC(F)(F)F)cc45)CC3)ccc2[nH]1 [Compound 1, 5-((4-((6-(2,2,2-Trifluoroethyl)thieno[2,3-d]pyrimidin-4-yl)-amino)piperidin-1-yl)methyl)-1H-indole-2-carbonitrile]
- SI, selectivity index [2]: < 6
- off-target activity on a panel of kinases [4]: did not show substantial off-target activity
- off-target activity on a panel of GPCRs [5]: did not show substantial off-target activity

- cellular permeability [1]: poor cellular permeability
- efflux ratio [1]: > 90
SMILES: N#Cc1cc2cc(CN3CCC(Nc4ncnc5sc(CC(F)(F)F)cc45)CC3)ccc2n1CC(N)=O [Compound 7, 2-(2-Cyano-5-((4-((6-(2,2,2-trifluoroethyl)thieno[2,3-d]-pyrimidin-4-yl)amino)piperidin-1-yl)methyl)-1H-indol-1-yl)-acetamide]

- Clobs ([3]; iv, 15 mg/kg): 44.1 mL/min/kg
SMILES: Cc1c(CN2CCC(Nc3ncnc4sc(CC(F)(F)F)cc34)CC2)c(O)cc2[nH]c(C#N)cc12 [Compound 20, 6-Hydroxy-4-methyl-5-((4-((6-(2,2,2-trifluoroethyl)thieno-[2,3-d]pyrimidin-4-yl)amino)piperidin-1-yl)methyl)-1H-indole-2-carbonitrile]
- GI50 [2]: < 200 nM
- cellular permeability [1]: relatively high to moderate cellular permeability

- Clobs ([3]; iv, 15 mg/kg): 26.6 mL/min/kg
SMILES: COc1cc2[nH]c(C#N)cc2c(C)c1CN1CCC(Nc2ncnc3sc(CC(F)(F)F)cc23)CC1 [Compound 21, 6-Methoxy-4-methyl-5-((4-((6-(2,2,2-trifluoroethyl)thieno-[2,3-d]pyrimidin-4-yl)amino)piperidin-1-yl)methyl)-1H-indole-2-carbonitrile]
- GI50 [2]: 100 nM
- cellular permeability [1]: relatively high to moderate cellular permeability

- cellular permeability [1]: poor cellular permeability
SMILES: Cc1c(CN2CCC(Nc3ncnc4sc(CC(F)(F)F)cc34)CC2)ccc2c1cc(C#N)n2CC(N)=O [Compound 25, 2-(2-Cyano-4-methyl-5-((4-((6-(2,2,2-trifluoroethyl)thieno-[2,3-d]pyrimidin-4-yl)amino)piperidin-1-yl)methyl)-1H-indol-1-yl)acetamide]

- ligand efficiency index (LE) [6]: 0.28
- half-life ([3]; iv, 15 mg/kg, iv, 15 mg/kg): ~1.6 h
- half-life ([3]; po, 30 mg/kg, po, 30 mg/kg): 1.6 h
- Clobs ([3]; iv, 15 mg/kg): 14.0 mL/min/kg
- phase II metabolism [11]: undergoes glucuronidation
SMILES: N#Cc1cc2cc(CN3CCC(Nc4ncnc5sc(CC(F)(F)F)cc45)CC3)c(O)cc2n1Cc1cn[nH]c1 [Compound 27, 1-((1H-Pyrazol-4-yl)methyl)-6-hydroxy-5-((4-((6-(2,2,2-trifluoroethyl)thieno[2,3-d]pyrimidin-4-yl)amino)piperidin-1-yl)methyl)-1H-indole-2-carbonitrile]
- SI, selectivity index [2]: > 100
- effect on growth of control cell line HM-2 [7]: no effect
- effect on growth of control cell line HL-60 [8]: no effect
- expression level of Itgam (differentiation marker) [9]: marked increase
- reduction in the MV4;11 tumor volume [10]: about 80%
- reduction of the body weight [10]: less than 10%

- Clobs ([3]; iv, 15 mg/kg): 15.0 mL/min/kg
SMILES: COc1cc2c(cc(C#N)n2Cc2cn[nH]c2)c(C)c1CN1CCC(Nc2ncnc3sc(CC(F)(F)F)cc23)CC1 [Compound 31, 1-((1H-Pyrazol-4-yl)methyl)-6-methoxy-4-methyl-5-((4-((6-(2,2,2-trifluoroethyl)thieno[2,3-d]pyrimidin-4-yl)amino)-piperidin-1-yl)methyl)-1H-indole-2-carbonitrile]
- GI50 [2]: < 200 nM
